High-throughput results (PubChem)
Most compounds without a hit are left out; they make up all but 2.8% or so of the library.
PAFAH2 FP inh: PAFAH2 (human) inhibition. Q99487. recombinant PAFAH2, FP-rhodamine activity probe, fluorescence polarization. inhibition, % at 3.39 µM. 340,000 compounds, 0.99% hits. AID 492956;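 active = inhibition above the mean over all tested compounds plus 3 SD, cut at about 30% in these data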;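 note: inhibitors block probe labeling of enzyme so polarization drops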
pPAFAH inh: pPAFAH (human) enzyme inhibition. Q13093. recombinant pPAFAH, FP-rhodamine probe fluorescence polarization. inhibition, % at 3.39 µM. 330,000 compounds, 1.5% hits;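 active = inhibition above the mean inhibition across the screen plus 3 SD, cut at about 25% in these data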;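 note: inhibitors block binding of the rhodamine activity-based probe so polarization drops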
HTRA1 inhibitor: inhibitors of human serine peptidase HTRA1; recombinant HTRA1, FP-rhodamine activity-based probe, fluorescence polarization; inhibition, % at 5.96 µM; 340,000 compounds, 0.5% hits; AID 504803; Q92743; in the data active = inhibition above about 36%
Target sequence (Q92743 whole entry, looked up): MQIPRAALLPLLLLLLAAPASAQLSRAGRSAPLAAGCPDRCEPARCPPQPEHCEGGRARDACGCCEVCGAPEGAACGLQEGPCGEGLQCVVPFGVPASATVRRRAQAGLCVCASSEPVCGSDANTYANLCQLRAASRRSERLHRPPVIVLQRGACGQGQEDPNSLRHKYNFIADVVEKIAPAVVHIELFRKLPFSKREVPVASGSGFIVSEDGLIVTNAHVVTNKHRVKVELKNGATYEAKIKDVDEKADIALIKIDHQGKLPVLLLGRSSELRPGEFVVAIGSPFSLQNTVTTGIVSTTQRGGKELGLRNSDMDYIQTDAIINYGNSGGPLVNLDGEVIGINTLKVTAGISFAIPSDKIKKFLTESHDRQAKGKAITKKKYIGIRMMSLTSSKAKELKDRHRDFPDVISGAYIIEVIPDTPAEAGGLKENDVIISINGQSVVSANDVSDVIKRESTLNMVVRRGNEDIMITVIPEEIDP
PAFAH1B3 inh: PAFAH1B3 (human) inhibition. recombinant PAFAH1B3, FP-rhodamine probe, fluorescence polarization. inhibition, % at 3.39 µM. 340,000 compounds, 0.28% hits. AID 492972;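 active = inhibition above the screen-wide average of all tested compounds plus 3 SD, cut at about 25% in these data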
ABHD4 inh: inhibitors of mouse ABHD4 | Q8VD66 | purified mABHD4, FP-Rh probe fluorescence polarization | inhibition, % at 8.92 µM | 370,000 compounds, 0.54% hits;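 active = inhibition exceeding the mean over every tested compound plus 3 SD, cut at about 30% in these data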
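Assay system: Wild-type mouse ABHD4 protein | Medium: HEPES pH 7.0 buffer, 150 mM NaCl, 0.01% Pluronic F-127 | Incubation: Enzyme–compound pre-incubation 45 min, then probe 60 min, both 25 °C | Technique: Fluorescence polarization with parallel and perpendicular emission, 525/598 nm | Evaluation: % inhibition of FP-Rh probe binding versus controls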
PAFAH1B2 inh: PAFAH1B2 (human) inhibition. P68402. recombinant PAFAH1B2, FP-rhodamine activity probe, fluorescence polarization. inhibition, % at 3.39 µM. 340,000 compounds, 1.2% hits. AID 492953;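 active = inhibition above the mean of all tested compounds plus 3 SD, cut at about 24% in these data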
PAFAH2 FP conf: confirmation of human PAFAH2 inhibitors. 2,300 compounds, 65% hits. AID 493030. inhibition, % at 3.39 µM. recombinant PAFAH2, FP-rhodamine activity probe, fluorescence polarization. shares compounds with PAFAH2 FP inh;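 active = mean inhibition over three repeats above a set limit taken from the earlier primary screen, cut at about 30% in these data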;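 note: inhibitor blocks binding of rhodamine activity probe so polarization falls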
Numbers stand for hits; n = inactive; x = not tested or not shown.

SMILES	PAFAH2 FP inh	pPAFAH inh	HTRA1 inhibitor	PAFAH1B3 inh	ABHD4 inh	PAFAH1B2 inh	PAFAH2 FP conf
CCN(CC)S(=O)(=O)c1cccc(NC(=O)COC(=O)/C=C/c2ccco2)c1	33	n	n	n	n	n	n
Nc1cccc(N2C(=O)c3cccc4c(N)ccc(c34)C2=O)c1	n	n	n	n	n	n	x
CCOC(=O)C1CCN(S(=O)(=O)c2ccc3c4c2CC(=O)N4CC(C)S3)CC1 (stereo unspecified)	n	n	n	n	n	n	x
Nc1ccc(C(=O)OCC(=O)NC(=O)c2ccccc2)cc1[N+](=O)[O-]	38	n	n	n	n	n	n
CCC(=O)Nc1cc(C(=O)OCC(=O)c2ccccc2Cl)ccc1C	42	n	n	n	n	n	32
COc1ccccc1NS(=O)(=O)c1ccc(C(=O)Nc2ncccc2O)cc1	55	n	n	n	x	n	46
Cc1ccc(S(=O)(=O)N2CCOCC2)cc1NC(=O)COC(=O)/C=C/c1ccco1	46.0	n	n	n	n	n	44.8
O=C(NCc1ccco1)C1CCCN(c2ncccn2)C1 (stereo unspecified)	x	x	x	x	n	x	x
Cc1ccccc1C(=O)OCc1nnc(-c2ccc(Cl)cc2)o1	33.4	n	n	n	n	n	n
CN(C(=O)c1ccccc1OCC(=O)Nc1ccc(Br)cc1)c1ccccc1	x	x	x	x	n	x	x
O=C(Nc1ccc(C(O)(C(F)(F)F)C(F)(F)F)cc1)c1ccc(F)cc1Cl	x	x	x	x	n	x	x
COC(=O)C1(C#N)C(c2ccccc2)C1(C(=O)OC)C(=O)OC (stereo unspecified)	n	n	n	n	n	n	x
Nn1c(SCc2cccc3ccccc23)nnc1-c1cc(-c2ccc(F)cc2)n[nH]1	x	x	x	x	n	x	x
O=C(OCc1nnc(-c2ccccc2)o1)c1ccccc1	57.2	n	n	n	n	n	50.2
CCCC1CCC2(CC1)CCC2OC(=S)Nc1ccccc1C(F)(F)F (stereo unspecified)	x	x	x	x	n	x	x
N/C(Cc1ccc([N+](=O)[O-])cc1)=N\OC(=O)c1ccco1	39.0	n	n	n	n	n	36.8
CCN(CC)S(=O)(=O)c1cccc(NC(=O)COC(=O)/C=C/c2cccs2)c1	67	n	n	n	n	n	58
CC(=O)C[C@@H](O)CC(=O)[C@H]1OC(=O)CCCCCc2ccccc21	n	n	n	n	n	n	x
CCCCNC(=O)C1(C(=O)c2ccc(OC)cc2)CC(C(=O)OCC)=NO1 (stereo unspecified)	x	x	x	x	n	x	x
C/C=C/C(=O)OCC(=O)Nc1ccc(C)c(S(=O)(=O)N(C)C)c1	57	n	n	n	n	n	48
Cc1ccc(C2Nc3ccc4ccccc4c3C3=C2C(=O)CC(C)(C)C3)o1 (stereo unspecified)	n	n	n	n	x	n	x
COc1cccc(NC(=O)COC(=O)C2C3CC4OC(=O)C2C4C3)c1 (stereo unspecified)	78.8	n	n	n	n	n	68.5
COc1ccc(C(=O)Oc2ccc(Br)cc2C(=S)N2CCOCC2)cc1	52	n	n	n	n	n	36
COc1cc(SC)ccc1C(=O)OCC(=O)NC(=O)NC(C)C	n	n	n	n	n	n	x
Cc1cc(N2CCN(CC(C)(C)O)C[C@@H]2C)ccc1N1CCN(Cc2ccccc2)[C@H](C)C1	x	x	x	x	n	x	x
Cc1ccc(N=Nc2c(O)ccc3n[nH]nc23)cc1	30	x	n	n	n	n	n
COc1cc(NC(=O)COC(=O)c2ccccc2SCC(=O)N2CCCC2)cc(OC)c1	42	n	n	n	n	n	n
CC(=O)C1=C(O)C(=O)N(c2cc(C(C)(C)C)on2)C1c1ccc(Br)cc1 (stereo unspecified)	34	n	n	n	n	n	n
CC1CCN(C(=O)COC(=O)c2ccc(N3CCCC3=O)cc2)CC1	37	n	n	n	n	n	30
COc1ccc(C(=O)OCC(=O)NC(C)CCc2ccccc2)cc1 (stereo unspecified)	75	n	n	n	n	n	68
